Data taken from ChEMBL document CHEMBL5724801, “EUbOPEN Chemogenomics Library - Multiplex” (2024).
Values joined by “and” are separate entries in the source; they are usually repeats but may differ in a detail not shown here. Identical values can stand only once.

Tested on: HEK-293T
Assay: Multiplex assay against HEK293T
Type: toxicity, cell-based
Settings: human
In short: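 On a CQ1 microscope at 37°C and 5% CO2, live cells were imaged after compound addition. They had been stained at seeding with Hoechst33342, BioTracker Green Microtubule Cytoskeleton Dye, MitoTracker Red and Annexin V Alexa Fluor 680. CellPathfinder machine-learning gating assigned cells to Hoechst high-intensity objects or normal cells, normal cells to healthy, pyknosed or fragmented nuclei, and pyknosed cells to mitotic or apoptotic. Tubulin, mitochondrial-mass and membrane-permeability phenotypes are per cents of healthy-nucleus cells.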

[1] = 12 h, 1 µM, compound concentration 1 uM
[2] = 12 h, 10 µM, compound concentration 10 uM
[3] = 24 h, 1 µM, compound concentration 1 uM
[4] = 24 h, 10 µM, compound concentration 10 uM
[5] = 48 h, 1 µM, compound concentration 1 uM
[6] = 48 h, 10 µM, compound concentration 10 uM

Q: For `C[C@H](N)COC(=O)[C@@H](CCCCN)NC(=O)Cc1c(-c2ccc3ccccc3c2)[nH]c2c1ccc1ccccc12`, which “Population Apoptotic (%)” value [1] is on record?
A: Its value is 22% and 51%.

Q: And the “Population Fragmented Nuclei (%)” value [1]?
A: The value was 6% and 8%.

Q: What about the “Population Healthy Nuclei (%)” value [1] of the same molecule?
A: The value was 82% and 74%.

Q: And the “Population Hoechst High Intensity Objects (%)” value [1]?
A: Its value is 8%.

Q: And the “Population Membrane Permeable-Phenotype (%)” value [1]?
A: The value was 0%.

Q: What about the “Population Mitochondria Different-Phenotype (%)” value [1] of the same molecule?
A: Its value is 37% and 65%.

Q: And the “Population Mitotic Cells (%)” value [1]?
A: Its value is 77% and 48%.

Q: And the “Population Normal (%)” value [1]?
A: The value was 91%.

Q: What about the “Population Pyknosed Nuclei (%)” value [1] of the same molecule?
A: Its value is 10% and 16%.

Q: What about the “Population Tubulin-Different-Phenotype (%)” value [1] of the same molecule?
A: The value was 27% and 30%.

Q: And the “Total Cell Count” value [1]?
A: The value was 458 and 291.

Q: What about the “Population Apoptotic (%)” value [2] of the same molecule?
A: Its value is 41% and 61%.

Q: What about the “Population Fragmented Nuclei (%)” value [2] of the same molecule?
A: The value was 7% and 5%.

Q: And the “Population Healthy Nuclei (%)” value [2]?
A: The value was 78%.

Q: What about the “Population Hoechst High Intensity Objects (%)” value [2] of the same molecule?
A: The value was 11% and 7%.

Q: What about the “Population Membrane Permeable-Phenotype (%)” value [2] of the same molecule?
A: Its value is 0%.

Q: What about the “Population Mitochondria Different-Phenotype (%)” value [2] of the same molecule?
A: The value was 60% and 72%.

Q: What about the “Population Mitotic Cells (%)” value [2] of the same molecule?
A: The value was 58% and 38%.

Q: What about the “Population Normal (%)” value [2] of the same molecule?
A: Its value is 88% and 93%.

Q: And the “Population Pyknosed Nuclei (%)” value [2]?
A: Its value is 14% and 16%.

Q: And the “Population Tubulin-Different-Phenotype (%)” value [2]?
A: The value was 54% and 50%.

Q: And the “Total Cell Count” value [2]?
A: Its value is 435 and 343.

Q: And the “Population Apoptotic (%)” value [3]?
A: The value was 25% and 54%.

Q: And the “Population Fragmented Nuclei (%)” value [3]?
A: Its value is 9% and 7%.

Q: And the “Population Healthy Nuclei (%)” value [3]?
A: The value was 77% and 80%.

Q: What about the “Population Hoechst High Intensity Objects (%)” value [3] of the same molecule?
A: The value was 4% and 7%.

Q: And the “Population Membrane Permeable-Phenotype (%)” value [3]?
A: The value was 0% and 1%.

Q: And the “Population Mitochondria Different-Phenotype (%)” value [3]?
A: Its value is 24% and 47%.

Q: And the “Population Mitotic Cells (%)” value [3]?
A: Its value is 75% and 45%.

Q: And the “Population Normal (%)” value [3]?
A: Its value is 95% and 92%.

Q: What about the “Population Pyknosed Nuclei (%)” value [3] of the same molecule?
A: Its value is 12%.

Q: What about the “Population Tubulin-Different-Phenotype (%)” value [3] of the same molecule?
A: Its value is 19% and 25%.

Q: What about the “Total Cell Count” value [3] of the same molecule?
A: Its value is 638 and 352.

Q: And the “Population Apoptotic (%)” value [4]?
A: The value was 41% and 48%.

Q: What about the “Population Fragmented Nuclei (%)” value [4] of the same molecule?
A: The value was 6% and 9%.

Q: And the “Population Healthy Nuclei (%)” value [4]?
A: The value was 78% and 80%.

Q: And the “Population Hoechst High Intensity Objects (%)” value [4]?
A: The value was 6% and 7%.

Q: And the “Population Membrane Permeable-Phenotype (%)” value [4]?
A: The value was 0%.

Q: And the “Population Mitochondria Different-Phenotype (%)” value [4]?
A: Its value is 57% and 54%.

Q: What about the “Population Mitotic Cells (%)” value [4] of the same molecule?
A: The value was 58% and 51%.

Q: What about the “Population Normal (%)” value [4] of the same molecule?
A: Its value is 93% and 92%.

Q: And the “Population Pyknosed Nuclei (%)” value [4]?
A: The value was 14% and 10%.

Q: And the “Population Tubulin-Different-Phenotype (%)” value [4]?
A: Its value is 45% and 42%.

Q: What about the “Total Cell Count” value [4] of the same molecule?
A: The value was 539 and 439.

Q: What about the “Population Apoptotic (%)” value [5] of the same molecule?
A: The value was 15% and 37%.

Q: And the “Population Fragmented Nuclei (%)” value [5]?
A: Its value is 13% and 11%.

Q: What about the “Population Healthy Nuclei (%)” value [5] of the same molecule?
A: Its value is 78% and 79%.

Q: And the “Population Hoechst High Intensity Objects (%)” value [5]?
A: Its value is 4%.

Q: What about the “Population Membrane Permeable-Phenotype (%)” value [5] of the same molecule?
A: The value was 2% and 0%.

Q: What about the “Population Mitochondria Different-Phenotype (%)” value [5] of the same molecule?
A: The value was 16% and 29%.

Q: What about the “Population Mitotic Cells (%)” value [5] of the same molecule?
A: Its value is 84% and 62%.

Q: What about the “Population Normal (%)” value [5] of the same molecule?
A: The value was 95%.

Q: What about the “Population Pyknosed Nuclei (%)” value [5] of the same molecule?
A: Its value is 7% and 9%.

Q: And the “Population Tubulin-Different-Phenotype (%)” value [5]?
A: Its value is 13% and 17%.

Q: What about the “Total Cell Count” value [5] of the same molecule?
A: Its value is 963 and 540.

Q: And the “Population Apoptotic (%)” value [6]?
A: Its value is 27% and 32%.

Q: And the “Population Fragmented Nuclei (%)” value [6]?
A: The value was 13% and 14%.

Q: And the “Population Healthy Nuclei (%)” value [6]?
A: Its value is 78% and 79%.

Q: What about the “Population Hoechst High Intensity Objects (%)” value [6] of the same molecule?
A: The value was 6% and 4%.

Q: And the “Population Membrane Permeable-Phenotype (%)” value [6]?
A: Its value is 0%.

Q: And the “Population Mitochondria Different-Phenotype (%)” value [6]?
A: Its value is 44% and 43%.

Q: And the “Population Mitotic Cells (%)” value [6]?
A: Its value is 72% and 67%.

Q: What about the “Population Normal (%)” value [6] of the same molecule?
A: The value was 93% and 95%.

Q: And the “Population Pyknosed Nuclei (%)” value [6]?
A: The value was 7% and 6%.

Q: What about the “Population Tubulin-Different-Phenotype (%)” value [6] of the same molecule?
A: The value was 33% and 35%.

Q: And the “Total Cell Count” value [6]?
A: Its value is 781 and 681.
